Rows were chosen to be rich in hits. Some 2% of all compounds tested hit in one or more screens of this group.
HCV NS3 hel inh – HCV NS3 helicase inhibition | NS3 helicase DNA unwinding, Cy5 molecular beacon fluorescence | inhibition, % at 10.9 µM | 290,000 compounds, 0.56% hits | AID 1800;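 active means inhibition above the mean of all tested compounds plus 3 SD, set per campaign, cut at about 35% in these data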;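 further: 0% = DMSO wells and 100% = thioflavine S control wells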
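System: NS3 helicase fragment of HCV / Schedule: 1 h at 25 °C / Control set: DMSO alone as 0% and 110 µM thioflavine S as 100% / Reagent: Cy5/quencher beacon DNA duplex and ATP to start / Technique: Cy5 fluorescence / Replication: singlicate / Evaluation: % inhibition of end-to-start signal ratio versus controls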
eIF4H FP inh – inhibitors of RNA binding by human eIF4H | Q15056 | eIF4H fluorescence polarization binding assay | inhibition, % at 35 µM | 290,000 compounds, 0.94% hits | AID 2012;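 further: calls also rest on retests at 20 µM and on dose response follow-up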
PABP FP inh – blocks human PABP binding to poly(A) RNA; P11940; 290,000 compounds, 1% hits; inhibition, % at 35 µM; AID 2014; fluorescence polarization;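 further: calls also rest on retests at 20 µM and on dose response follow-up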
core dimer inh – HCV core protein dimerization inhibition. inhibition, % at 5 µM. TR-FRET GST/Flag-core106 dimerization, 1536-well. 300,000 compounds, 0.33% hits;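 active means inhibition above the mean of all tested compounds plus 3 SD, set per screening campaign, cut at about 45% in these data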
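Assay system: tagged HCV core106 pair (GST and Flag); medium: KF-containing HEPES buffer, pH 7.45, DTT, CHAPS, BSA; also added: Eu donor and XL665 acceptor anti-tag antibodies; dosing: 5 µM single dose; timing: compound-protein-antibody incubation 4 h at 22.5 °C; signal: TR-FRET 671 and 617 nm emission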
PABP1 MLLE inh – inhibitors of microRNA-mediated deadenylation, human PABP1 MLLE binding; P11940; GST-MLLE / FITC-PAM2 fluorescence polarization; inhibition, % at 20 µM; 360,000 compounds, 0.36% hits; AID 588489; in the data active means inhibition above about 35%, passing the limit was not always enough;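 further: plate controls were DMSO wells with GST-MLLE for no effect and wells lacking GST-MLLE protein for full effect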
DNA FID counter – counter-screen for HCV NS3 helicase inhibitors: DNA intercalator displacement | DNA fluorescent intercalator displacement, fluorescence | inhibition, % at 7.9 µM | 290,000 compounds, 0.17% hits | AID 1845; in the data active means inhibition above about 37%;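 further: 0% = vehicle and 100% = reference compound; higher means more ethidium bromide displaced from hairpin DNA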
An asterisk follows results filed as active; ? = inconclusive; . = no result given; + = active, no number. Unless noted, how the calls were made is not given here.

SMILES | HCV NS3 hel inh | eIF4H FP inh | PABP FP inh | core dimer inh | PABP1 MLLE inh | DNA FID counter
Cc1c(CC(=O)NCCCC(=O)O)c(=O)oc2cc3occ(-c4ccccc4)c3cc12 | 19 | -3 | 9 | 10 | 3 | -25
COc1cc(C)c(CN2CCN(C(C)C(=O)NC(C)c3ccccc3)CC2)cc1OC (centres undefined) | 2 | -14 | -9 | 5 | -15 | -8
CC(C)=CCc1c(O)cc2oc3c(CC=C(C)C)c(O)c(O)c(CC=C(C)C)c3c(=O)c2c1O | . | 58* | 21 | 58* | -47 | .
COc1ccc(-n2c(SCC(=O)NCC3CCCO3)nc3c(c2=O)SC(C)C3)cc1 (centres undefined) | 17 | 10 | 3 | -6 | 9 | -25
CCOc1ccc(N2C(=O)C(Cl)=C(Nc3ccccc3O)C2=O)cc1 | -30 | 11* | 52 | 3 | -5 | -7
CC(C(=O)Nc1nncs1)N1C(=O)C2C3C=CC(C3)C2C1=O (centres undefined) | -8 | ? | + | -5 | 3 | 1
C=CCc1cccc(C=Nc2cc(Br)ccc2O)c1O | 5 | 78* | -4 | -2 | 2 | 6
O=C1N=C(N2CCOCC2)S/C1=C/c1cc2c(cc1[N+](=O)[O-])OCO2 | -6 | 87* | 59* | -17 | -7 | 1
Cn1cnc(S(=O)(=O)N2CCCCC2c2cc(C(=O)NCc3ccc(Cl)c(Cl)c3)no2)c1 (centres undefined) | . | . | . | . | -8 | .
Cc1ccc(C(=O)NC(=S)Nc2ccc3[nH]c(=O)[nH]c3c2)c(C)c1 | -7 | -3 | 3 | 10 | 38* | -3
CCCS(=O)(=O)c1ccc(COC(=O)c2cccc(NC(=O)C(C)C)c2)cc1 | -4 | + | 54* | -1 | 5 | -25
O=C(NCCN1CCOCC1)c1c(O)nc2ccccn2c1=O | 2 | -6 | -8 | -3 | 11 | -1
COc1ccccc1CN(C)C[C@@H]1OCc2cnnn2CCCC(=O)N([C@H](C)CO)C[C@H]1C | . | . | . | . | 8 | .
O=C(Cn1nnc(-c2ccccc2)n1)NCC(=O)Nc1ccc(F)c(F)c1F | . | . | . | . | -15 | .
CCOc1ccc(-n2cc(-c3ccccc3)c3c(=S)nc[nH]c32)cc1 | 17 | 6 | 1 | 11 | 39* | -43
O=C1CSC(=S)N1/N=C/c1c(F)cccc1F | 8 | -11 | 0 | 3 | 13 | -10
COc1cccc2cc(/C(C)=N/Nc3nc(-c4cc(C)ccc4C)cs3)c(=O)oc12 | 28 | -3 | -3 | 76* | -4 | -8
CCCc1ccc(C(O)c2ncc(-c3ccc(OC)cc3)[nH]2)cc1 (centres undefined) | . | . | . | . | 8 | .
O=c1c2ccccc2ncn1CCCSc1ccccc1 | -4 | 106* | 87* | -8 | -2 | -13
O=[N+]([O-])c1cccnc1-n1cnc2ccccc21 | 9 | 46 | -1 | -4 | 25 | 1
Cn1nnnc1Sc1ncnc2scc(-c3ccsc3)c12 | . | . | . | . | 6 | .
O=c1c2c3c(sc2n(CCN2CCCC2)c(=O)n1Cc1ccco1)CCCCC3 | -24 | -6 | -9 | 6 | 1 | 2
COc1cc(C2Nc3cccc4cccc(c34)N2)cc(OC)c1O | 1 | 86 | 17 | 45 | 17 | 4
Cc1ccc(C)c(N2CCN(C(=S)Nc3ccc4nc(N5CCN(C)CC5)cc(C)c4c3)CC2)c1 | -72 | 2 | -2 | 13 | -110 | 47*
c1coc(-c2nn3c(-c4ccco4)nnc3s2)c1 | -1 | 95* | 91* | 10 | 11 | -1
SMILES | HCV NS3 hel inh | eIF4H FP inh | PABP FP inh | core dimer inh | PABP1 MLLE inh | DNA FID counter
CC(C)(C)c1ccc(S(=O)(=O)NCC(=O)N2CCCC2)cc1 | 0 | -3 | -1 | -2 | 12 | -17
CN(C(=O)c1ccc(NC(=O)Cc2cccc(NC(=O)C3CCCN(C(=O)C4CCCC4)C3)c2)cc1)C1CCCC1 (centres undefined) | . | . | . | . | -5 | .
COCCNC(=S)N/N=C(\C)c1ccccc1O | -2 | 6 | 2 | 1 | 44* | -21
COc1cccc(CNC[C@H]2O[C@@H](n3ccc(N)nc3=O)[C@H](O)[C@@H]2O)c1OCc1ccc(F)cc1Cl | . | . | . | . | 4 | .
S=C(NCCCN1CCOCC1)NC1CCCC1 | 7 | -7 | 0 | 0 | -16 | 8
CC1=C(C(=O)N(C(C)C)C(C)C)CC(CC(=O)NCCN2CCOCC2)C(=O)N1Cc1ccccc1 (centres undefined) | . | . | . | . | -4 | .
O=C1CC(c2ccccc2)Cc2nc3nc(C(F)(F)F)nn3cc21 (centres undefined) | 17 | 92* | 102* | 2 | 14 | -14
Cc1ccc(NC(=O)CSc2nc3cc(C(=O)NCC4CCCO4)ccc3c(=O)n2CC2CCCO2)cc1 (centres undefined) | . | . | . | . | -3 | .
Cc1ccc2ncccc2c1NC(=S)NC(=O)c1ccccc1 | 5 | 3 | 60 | -13 | 42* | -18
Cc1c(O)ccc2cc(S(=O)(=O)c3ccccc3)c(=O)oc12 | 1 | 10 | 12 | -3 | 44* | -1
CC(=O)c1ccc2c(c1)C1C=CCC1C(c1ccncc1)N2 (centres undefined) | 17 | 0 | 7 | 3 | 6 | -12
O=C(O)CCN1C(=O)C(=C2CCCCCC2)SC1=S | 11 | -7 | 29 | 5 | 45* | -21
Cc1ccsc1/C=C/C1=Cc2c(sc(NC(=O)CSc3n[nH]c(N)n3)c2C#N)C(C)(C)C1 | 16 | ? | ? | 77* | -4 | -16
CCN1C(=O)[C@H]2[C@H]3CN=C(SCC(=O)c4ccccc4)N3[C@@](C)(C(=O)OC)[C@H]2C1=O | . | . | . | . | 45* | .
COc1ccc(S(=O)(=O)NCC(=O)NCc2cc(=O)n(C)c(=O)n2C)cc1C | -7 | -7 | 5 | 2 | 1 | -9
O=S(=O)(Nc1cc(Sc2cccc3cccnc23)c(O)c2ccccc12)c1ccccc1 | 5 | 75* | + | . | . | -7
CCCCc1c(C)nc2ccccc2c1SCCC(=O)O | 11 | 9.8* | 85 | 1 | -2 | -49
CCc1ccc2[nH]c(=O)c(C(c3nnnn3Cc3ccco3)N3CCC(C)CC3)cc2c1 (centres undefined) | 17 | 15 | 13 | 4 | -15 | -19
CNc1ccc2ncc(-c3ccc(OC)c(OC)c3)n2n1 | . | . | . | . | -6 | .
Nc1cc2c3c(cccc3c1)C(=O)N(CCN1CCCC1)C2=O | -3 | 114* | 77* | -32 | 74 | 33
Cc1ccc([N+](=O)[O-])cc1S(=O)(=O)Nc1ccc(O)c(Sc2ncn[nH]2)c1 | 2 | 2 | 4 | -6 | 41* | 2
O=C(Cn1sc2ccccc2c1=O)NC12CC3CC(CC(C3)C1)C2 | 2 | 2 | -2 | -9 | 53* | -9
COc1c2c(c3c(c1OC)c(=O)c1ccccc1n3C)OCO2 | . | . | . | . | 55* | .
CC(C)(C)N=Cc1c(O)ccc2oc3c(c12)CCCC3 | 32 | 47 | ? | 2 | 96 | -3
Cc1c(NC(=O)c2cccnc2Cl)c(=O)n(-c2ccccc2)n1C | 5 | -4 | -2 | 3 | 2 | -7
